# Source: ChEMBL document CHEMBL4321859, “Unforeseen Possibilities To Investigate the Regulation of Polyamine Metabolism Revealed by Novel C-Methylated Spermine Derivatives” (J Med Chem, 2019)
# Calls of active or inactive are those of the source. The rule behind the calls is not given here.
# Key:
# CC(CCN)NCCCCNC(C)CCN = assay: (§1) Substrate activity at recombinant mouse SSAT assessed as Km at 2000 to 6000 uM; format: ADME
# CC(CN)CNCCCCNCC(C)CN = assay: as §1; format: ADME
# [1] = biological target: Diamine acetyltransferase 1 (Mus musculus) (UniProt P48026); assay: Inhibition of recombinant mouse SSAT using spm as substrate at 500 uM relative to control
# In short: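 Mouse recombinant SSAT acetylation with spermine fixed at 50 μM as substrate, analogue present at 500 μM. Activity expressed relative to reaction without analogue.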
# [2] = biological target: T1, Amine oxidase [copper-containing] 3 (Bos taurus) (UniProt Q9TTK6); assay: Inhibition of bovine plasma SSAO at 50 uM using spermine as substrate relative to control
# T1 sequence (whole entry): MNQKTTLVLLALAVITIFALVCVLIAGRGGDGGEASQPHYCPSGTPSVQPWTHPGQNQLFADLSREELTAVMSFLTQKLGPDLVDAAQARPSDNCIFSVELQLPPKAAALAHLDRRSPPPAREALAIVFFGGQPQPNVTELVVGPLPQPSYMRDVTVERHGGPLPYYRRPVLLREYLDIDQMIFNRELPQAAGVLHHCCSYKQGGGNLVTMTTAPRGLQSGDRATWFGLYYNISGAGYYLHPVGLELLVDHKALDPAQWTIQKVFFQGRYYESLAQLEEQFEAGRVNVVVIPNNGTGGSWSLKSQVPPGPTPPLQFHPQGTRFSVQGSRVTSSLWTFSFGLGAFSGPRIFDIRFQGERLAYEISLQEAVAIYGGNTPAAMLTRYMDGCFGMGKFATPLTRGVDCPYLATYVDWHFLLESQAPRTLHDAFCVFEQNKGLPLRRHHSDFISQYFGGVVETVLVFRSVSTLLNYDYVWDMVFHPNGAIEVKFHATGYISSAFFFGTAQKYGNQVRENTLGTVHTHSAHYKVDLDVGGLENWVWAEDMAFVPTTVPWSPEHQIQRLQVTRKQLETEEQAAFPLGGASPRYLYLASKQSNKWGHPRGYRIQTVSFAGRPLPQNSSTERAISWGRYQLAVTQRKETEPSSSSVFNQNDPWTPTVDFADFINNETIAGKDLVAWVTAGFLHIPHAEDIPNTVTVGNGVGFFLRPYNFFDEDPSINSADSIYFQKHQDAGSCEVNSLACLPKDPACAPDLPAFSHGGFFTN
# In short: (§2)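 Competition with natural substrate at fixed 50 μM: spermine for purified bovine plasma SSAO and human recombinant SMOX, N1-acetylspermidine for human recombinant APAO. Analogue tested at 50 μM, with activity expressed relative to reaction without analogue.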
# DU-145 = assay: Reversal of alpha-difluoromethylornithine-induced growth arrest in human DU145 cells at 100 uM after 3 days; format: functional, cell-based
# In short: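 DU145 cells cultured 3 days with 100 μM analogue, with or without 5 mM DFMO, all supplemented with 1 mM aminoguanidine. Growth assessed by electronic cell counting. Means ± SD, n = 3.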
# [3] = biological target: T2, Ornithine decarboxylase (Homo sapiens) (UniProt P11926); assay: Inhibition of ODC in human DU145 cells at 100 uM after 6 hrs; format: cell-based
# T2 sequence (whole entry): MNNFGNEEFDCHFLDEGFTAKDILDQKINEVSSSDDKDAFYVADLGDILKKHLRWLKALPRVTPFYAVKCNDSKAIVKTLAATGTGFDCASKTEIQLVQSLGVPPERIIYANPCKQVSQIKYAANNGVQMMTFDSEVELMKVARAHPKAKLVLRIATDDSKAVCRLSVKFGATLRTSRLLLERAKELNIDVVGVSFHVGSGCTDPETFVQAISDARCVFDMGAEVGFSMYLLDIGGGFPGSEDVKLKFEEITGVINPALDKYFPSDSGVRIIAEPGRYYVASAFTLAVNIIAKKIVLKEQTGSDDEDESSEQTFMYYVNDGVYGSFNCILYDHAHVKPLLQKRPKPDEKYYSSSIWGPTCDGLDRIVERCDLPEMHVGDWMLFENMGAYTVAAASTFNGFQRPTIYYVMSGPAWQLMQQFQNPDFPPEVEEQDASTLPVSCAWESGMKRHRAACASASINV
# [4] = biological target: T2, Ornithine decarboxylase (Homo sapiens); assay: Inhibition of ODC in human DU145 cells at 100 uM after 3 days; format: cell-based
# [5] = biological target: T3, S-adenosylmethionine decarboxylase proenzyme (Homo sapiens) (UniProt P17707); assay: Inhibition of AdoMetDC in human DU145 cells at 100 uM after 6 hrs; format: cell-based
# T3 sequence (whole entry): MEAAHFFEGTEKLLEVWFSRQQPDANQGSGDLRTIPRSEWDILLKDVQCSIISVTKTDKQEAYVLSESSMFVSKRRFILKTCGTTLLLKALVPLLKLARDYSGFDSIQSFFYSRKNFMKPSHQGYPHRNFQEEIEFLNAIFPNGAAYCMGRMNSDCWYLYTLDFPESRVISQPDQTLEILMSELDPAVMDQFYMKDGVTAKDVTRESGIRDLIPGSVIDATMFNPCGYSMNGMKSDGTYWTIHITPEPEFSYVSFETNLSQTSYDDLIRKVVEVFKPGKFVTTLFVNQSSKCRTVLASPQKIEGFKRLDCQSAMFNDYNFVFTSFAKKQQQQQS
# [6] = biological target: T3, S-adenosylmethionine decarboxylase proenzyme (Homo sapiens); assay: Inhibition of AdoMetDC in human DU145 cells at 100 uM after 3 days; format: cell-based
# [7] = biological target: Diamine acetyltransferase 1 (Homo sapiens) (UniProt P21673); assay: Induction of changes in SSAT activity in human DU145 cells at 100 uM after 6 hrs; format: cell-based
# [8] = biological target: Diamine acetyltransferase 1 (Homo sapiens) (UniProt P21673); assay: Induction of changes in SSAT activity in human DU145 cells at 100 uM after 3 days; format: cell-based
# [9] = biological target: Ornithine decarboxylase antizyme 1 (Homo sapiens) (UniProt P54368); assay: Induction of OAZ1 in human DU145 cells assessed as reduction in intracellular ODC activity at 10 uM after 6 hrs relative to control; parameters: scale not given: the % may be the effect or the level left
# [10] = biological target: Spermine oxidase (Homo sapiens) (UniProt Q9NWM0); assay: Inhibition of recombinant human SMOX at 500 uM using spermine as substrate relative to control
# In short: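 Human recombinant SMOX reaction with spermine fixed at 50 μM as substrate, analogue added at 500 μM. Activity expressed relative to reaction without analogue.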
# [11] = biological target: Spermine oxidase (Homo sapiens) (UniProt Q9NWM0); assay: Inhibition of recombinant human SMOX at 50 uM using spermine as substrate relative to control; in short: as §2
# [12] = biological target: Ornithine decarboxylase antizyme 1 (Homo sapiens) (UniProt P54368); assay: Induction of OAZ1 in human DU145 cells assessed as reduction in intracellular ODC activity at 100 uM after 6 hrs relative to control; parameters: scale not given: the % may be the effect or the level left
# Chain of Diamine acetyltransferase 1 (Homo sapiens) (P21673 whole entry): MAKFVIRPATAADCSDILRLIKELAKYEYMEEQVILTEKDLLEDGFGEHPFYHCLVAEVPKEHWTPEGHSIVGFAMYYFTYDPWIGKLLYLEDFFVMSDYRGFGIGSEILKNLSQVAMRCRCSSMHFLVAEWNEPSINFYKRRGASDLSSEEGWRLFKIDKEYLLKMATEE
# Chain of Ornithine decarboxylase antizyme 1 (Homo sapiens) (P54368 whole entry): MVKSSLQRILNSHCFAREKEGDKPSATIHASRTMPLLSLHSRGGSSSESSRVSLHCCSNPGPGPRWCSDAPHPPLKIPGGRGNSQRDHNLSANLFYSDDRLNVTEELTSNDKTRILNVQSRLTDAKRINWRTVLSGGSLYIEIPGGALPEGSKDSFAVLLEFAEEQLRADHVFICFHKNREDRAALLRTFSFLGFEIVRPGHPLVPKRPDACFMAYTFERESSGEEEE
# Chain of Diamine acetyltransferase 1 (Mus musculus) (chain, as listed by the source): as the sequence (P21673 whole entry) above, with V5K, A12S, E32D, L42Q, R119K, T169A counted along it
# Chain of Diamine acetyltransferase 1 (Mus musculus) (UniProt P48026) (P48026 whole entry): as the sequence (P21673 whole entry) above, with V5K, A12S, E32D, L42Q, R119K, T169A counted along it
# Chain of Spermine oxidase (Homo sapiens) (Q9NWM0 whole entry): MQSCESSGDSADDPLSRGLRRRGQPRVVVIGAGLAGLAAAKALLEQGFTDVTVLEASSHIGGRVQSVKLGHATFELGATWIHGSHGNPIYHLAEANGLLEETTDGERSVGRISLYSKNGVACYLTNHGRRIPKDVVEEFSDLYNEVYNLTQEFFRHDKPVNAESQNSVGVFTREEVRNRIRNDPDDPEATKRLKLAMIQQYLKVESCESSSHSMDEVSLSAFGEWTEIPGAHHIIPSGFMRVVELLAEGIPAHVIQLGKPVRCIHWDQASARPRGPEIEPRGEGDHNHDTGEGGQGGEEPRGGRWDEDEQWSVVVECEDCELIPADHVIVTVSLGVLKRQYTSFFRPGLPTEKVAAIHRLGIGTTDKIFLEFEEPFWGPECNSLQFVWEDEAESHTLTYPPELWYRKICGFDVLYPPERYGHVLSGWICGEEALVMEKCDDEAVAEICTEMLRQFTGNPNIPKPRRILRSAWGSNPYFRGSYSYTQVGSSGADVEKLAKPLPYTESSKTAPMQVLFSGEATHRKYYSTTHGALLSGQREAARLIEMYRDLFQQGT
inhibition [1],inhibition [2],inhibition [3],inhibition [4],inhibition [5],inhibition [6],Activity [7],Activity [8],Activity [9],inhibition [10],inhibition [11],Activity [12],Molecule,Km (CC(CCN)NCCCCNC(C)CCN),Vmax (CC(CCN)NCCCCNC(C)CCN),Km (CC(CN)CNCCCCNCC(C)CN),Vmax (CC(CN)CNCCCCNCC(C)CN),Activity (DU-145)
,,,,,,,,,,,,Diamine acetyltransferase 1 (Mus musculus),60 µM,0.136 µmol/min/mg,52 µM,0.895 µmol/min/mg,
80%,inactive,Active,Active,Active,Active,inactive,Active,80%,,,,CC(N)CCNCCCCNCCC(C)N (centres undefined),,,,,Active
,,Active,Active,,,,,80%,,,,NCCCNCCCCNCCCN,,,,,
,80%,Active,Active,Active,Active,inactive,Active,80%,70%,,,CC(CN)CNCCCCNCC(C)CN (centres undefined),,,,,Active
75%,inactive,inactive,inactive,Active,Active,inactive,inactive,5%,,70%,55%,CC(CCN)NCCCCNC(C)CCN (centres undefined),,,,,Active
